# Assay results: ChEMBL document CHEMBL1152997, “Prevalence of and molecular basis for tuberculosis drug resistance in the Republic of Georgia: validation of a QIAplex system for detection of drug resistance-related mutations” (2008)
# What was measured:
# Type in all cases: functional
# [1] = tested on: Mycobacterium tuberculosis; assay: Antimycobacterial activity against Mycobacterium tuberculosis clinical isolates from tuberculosis patient assessed as percent specific isolates at 2 ug/ml by absolute-concentration method
# [2] = tested on: Mycobacterium tuberculosis; assay: Antimycobacterial activity against Mycobacterium tuberculosis clinical isolates from tuberculosis patient assessed as percent sensitive isolates at 2 ug/ml by absolute-concentration method
# In short: (§1)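 Consecutive clinical M. tuberculosis isolates (196), Tbilisi, Jan–Mar 2006, primary culture on Lowenstein-Jensen medium. Suspension adjusted to 1 McFarland in sterile saline. 0.2 ml was plated onto drug-containing solid medium: a 10-fold dilution series for the 2, 4 and 40 µg/ml media, and a 100-fold dilution for the 0.2 µg/ml medium. Incubation at 37°C, 5–10% CO2, 28 days.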
# [3] = tested on: Mycobacterium tuberculosis; assay: Antimycobacterial activity against Mycobacterium tuberculosis clinical isolates from tuberculosis patient assessed as percent specific isolates at 0.2 ug/ml by absolute-concentration method
# [4] = tested on: Mycobacterium tuberculosis; assay: Antimycobacterial activity against Mycobacterium tuberculosis clinical isolates from tuberculosis patient assessed as percent sensitive isolates at 0.2 ug/ml by absolute-concentration method; in short: as §1
# [5] = tested on: Mycobacterium tuberculosis; assay: Antimycobacterial activity against Mycobacterium tuberculosis clinical isolates from tuberculosis patient assessed as percent specific isolates at 40 ug/ml by absolute-concentration method
# [6] = tested on: Mycobacterium tuberculosis; assay: Antimycobacterial activity against Mycobacterium tuberculosis clinical isolates from tuberculosis patient assessed as percent sensitive isolates at 40 ug/ml by absolute-concentration method; in short: as §1
# [7] = tested on: Mycobacterium tuberculosis; assay: Antimycobacterial activity against Mycobacterium tuberculosis clinical isolates from tuberculosis patient assessed as percent specific isolates at 4 ug/ml by absolute-concentration method
# [8] = tested on: Mycobacterium tuberculosis; assay: Antimycobacterial activity against Mycobacterium tuberculosis clinical isolates from tuberculosis patient assessed as percent sensitive isolates at 4 ug/ml by absolute-concentration method; in short: as §1
smiles,measurement,setting,value
CC[C@@H](CO)NCCN[C@@H](CC)CO [ETHAMBUTOL],Activity,[1],98.9%
same,Activity,[2],50%
NNC(=O)c1ccncc1 [ISONIAZID],Activity,[3],96.1%
same,Activity,[4],85.4%
CO[C@H]1/C=C/O[C@@]2(C)Oc3c(C)c(O)c4c(O)c(c(/C=N/N5CCN(C)CC5)c(O)c4c3C2=O)NC(=O)/C(C)=C\C=C\[C@H](C)[C@H](O)[C@@H](C)[C@@H](O)[C@@H](C)[C@H](OC(C)=O)[C@@H]1C [RIFAMPIN],Activity,[5],99.4%
same,Activity,[6],94.5%
CN[C@@H]1[C@H](O[C@H]2[C@H](O[C@H]3[C@H](O)[C@@H](O)[C@H](N=C(N)N)[C@@H](O)[C@@H]3N=C(N)N)O[C@@H](C)[C@]2(O)C=O)O[C@@H](CO)[C@H](O)[C@H]1O [STREPTOMYCIN],Activity,[7],99.2%
same,Activity,[8],69.6%
